Assay results taken from ChEMBL document CHEMBL1129660, “Studies on 6-aminoquinolones: synthesis and antibacterial evaluation of 6-amino-8-methylquinolones” (J Med Chem, 1996).
≈ marks a conversion by molar mass, not a printed value.

system: Pseudomonas aeruginosa; experiment: Antibacterial activity tested against P. ae (Pseudomonas aeruginosa) ATCC 9027; format: functional
How it was run: (§1)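 MICs (µg/mL) determined by conventional agar dilution against a panel of eight Gram-negative and five Gram-positive reference strains.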

Row | SMILES | MIC [µg/mL]
1 | Cc1c(N2C[C@@H](C)O[C@@H](C)C2)c(N)cc2c(=O)c(C(=O)O)cn(C3CC3)c12 | 4 (≈ 10.8 µM)
2 | Cc1c(N2CCSCC2)c(N)cc2c(=O)c(C(=O)O)cn(C3CC3)c12 | 1 (≈ 2.78 µM)
3 | Cc1c(N2CCc3ccccc3C2)c(F)cc2c(=O)c(C(=O)O)cn(C3CC3)c12 | 4 (≈ 10.2 µM)

system: Staphylococcus aureus; experiment: Antibacterial activity tested against Staphylococcus aureus; Range is 0.06-0.13 ug/mL; format: functional

Row | SMILES | MIC [µg/mL]
4 | Cc1c(N2C[C@@H](C)O[C@@H](C)C2)c(N)cc2c(=O)c(C(=O)O)cn(C3CC3)c12 | 0.06 (≈ 0.162 µM)
5 | Cc1c(N2CCSCC2)c(N)cc2c(=O)c(C(=O)O)cn(C3CC3)c12 | 0.06 (≈ 0.167 µM)

system: Escherichia coli; experiment: Antibacterial activity tested against Escherichia coli ATCC 8739; format: functional; how it was run: as §1

Row | SMILES | MIC [µg/mL]
6 | Cc1c(N2C[C@@H](C)O[C@@H](C)C2)c(N)cc2c(=O)c(C(=O)O)cn(C3CC3)c12 | 0.008 (≈ 0.0215 µM)
7 | Cc1c(N2CCSCC2)c(N)cc2c(=O)c(C(=O)O)cn(C3CC3)c12 | 0.25 (≈ 0.696 µM)
8 | Cc1c(N2CCc3ccccc3C2)c(F)cc2c(=O)c(C(=O)O)cn(C3CC3)c12 | 0.06 (≈ 0.153 µM)

system: Enterococcus faecium; experiment: Antibacterial activity tested against Enterococcus faecium; format: functional

Row | SMILES | MIC [µg/mL]
9 | Cc1c(N2CCSCC2)c(N)cc2c(=O)c(C(=O)O)cn(C3CC3)c12 | 2 (≈ 5.56 µM)

system: Enterococcus faecium; experiment: Antibacterial activity tested against Enterococcus faecium; Range is 1-32 ug/mL; format: functional

Row | SMILES | MIC [µg/mL]
10 | Cc1c(N2C[C@@H](C)O[C@@H](C)C2)c(N)cc2c(=O)c(C(=O)O)cn(C3CC3)c12 | 1 (≈ 2.69 µM)

system: Staphylococcus aureus; experiment: Antibacterial activity against Staphylococcus aureus MPR 5; format: functional; how it was run: as §1

Row | SMILES | MIC [µg/mL]
11 | Cc1c(N2C[C@@H](C)O[C@@H](C)C2)c(N)cc2c(=O)c(C(=O)O)cn(C3CC3)c12 | 0.03 (≈ 0.0808 µM)
12 | Cc1c(N2CCSCC2)c(N)cc2c(=O)c(C(=O)O)cn(C3CC3)c12 | 0.06 (≈ 0.167 µM)
13 | Cc1c(N2CCc3ccccc3C2)c(F)cc2c(=O)c(C(=O)O)cn(C3CC3)c12 | 0.03 (≈ 0.0764 µM)

system: Enterobacter cloacae; experiment: Antibacterial activity tested against Enterobacter cloacae OMNFI 174; format: functional

Row | SMILES | MIC [µg/mL]
14 | Cc1c(N2C[C@@H](C)O[C@@H](C)C2)c(N)cc2c(=O)c(C(=O)O)cn(C3CC3)c12 | 1 (≈ 2.69 µM)
15 | Cc1c(N2CCSCC2)c(N)cc2c(=O)c(C(=O)O)cn(C3CC3)c12 | 0.25 (≈ 0.696 µM)
16 | Cc1c(N2CCc3ccccc3C2)c(F)cc2c(=O)c(C(=O)O)cn(C3CC3)c12 | 4 (≈ 10.2 µM)

system: Proteus vulgaris; experiment: Antibacterial activity tested against Proteus vulgaris CNUR 5; format: functional; how it was run: as §1

Row | SMILES | MIC [µg/mL]
17 | Cc1c(N2C[C@@H](C)O[C@@H](C)C2)c(N)cc2c(=O)c(C(=O)O)cn(C3CC3)c12 | 8 (≈ 21.5 µM)
18 | Cc1c(N2CCSCC2)c(N)cc2c(=O)c(C(=O)O)cn(C3CC3)c12 | 32 (≈ 89 µM)
19 | Cc1c(N2CCc3ccccc3C2)c(F)cc2c(=O)c(C(=O)O)cn(C3CC3)c12 | 4 (≈ 10.2 µM)

system: Staphylococcus aureus; experiment: Antibacterial activity against Staphylococcus aureus ATCC 6538; format: functional; how it was run: as §1

Row | SMILES | MIC [µg/mL]
20 | Cc1c(N2C[C@@H](C)O[C@@H](C)C2)c(N)cc2c(=O)c(C(=O)O)cn(C3CC3)c12 | 0.03 (≈ 0.0808 µM)
21 | Cc1c(N2CCSCC2)c(N)cc2c(=O)c(C(=O)O)cn(C3CC3)c12 | 0.06 (≈ 0.167 µM)
22 | Cc1c(N2CCc3ccccc3C2)c(F)cc2c(=O)c(C(=O)O)cn(C3CC3)c12 | 0.03 (≈ 0.0764 µM)

system: Enterococcus faecalis; experiment: Antibacterial activity tested against Enterococcus faecalis; format: functional

Row | SMILES | MIC [µg/mL]
23 | Cc1c(N2C[C@@H](C)O[C@@H](C)C2)c(N)cc2c(=O)c(C(=O)O)cn(C3CC3)c12 | 0.05 (≈ 0.135 µM)
24 | Cc1c(N2CCSCC2)c(N)cc2c(=O)c(C(=O)O)cn(C3CC3)c12 | 0.5 (≈ 1.39 µM)

system: Bacteria; experiment: Geometric mean of antibacterial activity (Gram +ve bacteria) of the compound; format: functional
How it was run: (§2)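 Geometric means calculated from agar-dilution MICs (µg/mL), taken separately across the five Gram-positive and the eight Gram-negative panel strains.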

Row | SMILES | Geometric mean
25 | Cc1c(N2C[C@@H](C)O[C@@H](C)C2)c(N)cc2c(=O)c(C(=O)O)cn(C3CC3)c12 | 0.107
26 | Cc1c(N2CCSCC2)c(N)cc2c(=O)c(C(=O)O)cn(C3CC3)c12 | 0.123
27 | Cc1c(N2CCc3ccccc3C2)c(F)cc2c(=O)c(C(=O)O)cn(C3CC3)c12 | 0.046

system: Providencia stuartii; experiment: Antibacterial activity tested against Providencia stuartii CNUR 5; format: functional; how it was run: as §1

Row | SMILES | MIC [µg/mL]
28 | Cc1c(N2C[C@@H](C)O[C@@H](C)C2)c(N)cc2c(=O)c(C(=O)O)cn(C3CC3)c12 | 1 (≈ 2.69 µM)
29 | Cc1c(N2CCSCC2)c(N)cc2c(=O)c(C(=O)O)cn(C3CC3)c12 | 2 (≈ 5.56 µM)
30 | Cc1c(N2CCc3ccccc3C2)c(F)cc2c(=O)c(C(=O)O)cn(C3CC3)c12 | 2 (≈ 5.1 µM)

system: Escherichia coli; experiment: Inhibitory activity against gyrase supercoiling activity from Escherichia coli; format: functional
How it was run: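 Inhibition of DNA gyrase supercoiling activity, by a previously described protocol with slight modifications. IC50 derived by densitometric quantification of the supercoiled DNA peak in an agarose gel.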

Row | SMILES | IC50 [µg/mL]
31 | Cc1c(N2C[C@@H](C)O[C@@H](C)C2)c(N)cc2c(=O)c(C(=O)O)cn(C3CC3)c12 | > 50
32 | Cc1c(N2CCSCC2)c(N)cc2c(=O)c(C(=O)O)cn(C3CC3)c12 | 1.42 (≈ 3.95 µM)
33 | Cc1c(N2CCc3ccccc3C2)c(F)cc2c(=O)c(C(=O)O)cn(C3CC3)c12 | 3.14 (≈ 8 µM)

system: Streptococcus pneumoniae; experiment: Antibacterial activity tested against Streptococcus pneumoniae; Range is 1-2 ug/mL; format: functional

Row | SMILES | MIC [µg/mL]
34 | Cc1c(N2CCSCC2)c(N)cc2c(=O)c(C(=O)O)cn(C3CC3)c12 | 1 (≈ 2.78 µM)

system: Klebsiella pneumoniae; experiment: Antibacterial activity tested against Klebsiella pneumoniae (Klebsiella pneumoniae) ATCC 10031; format: functional; how it was run: as §1

Row | SMILES | MIC [µg/mL]
35 | Cc1c(N2C[C@@H](C)O[C@@H](C)C2)c(N)cc2c(=O)c(C(=O)O)cn(C3CC3)c12 | 0.08 (≈ 0.215 µM)
36 | Cc1c(N2CCSCC2)c(N)cc2c(=O)c(C(=O)O)cn(C3CC3)c12 | 0.02 (≈ 0.0556 µM)
37 | Cc1c(N2CCc3ccccc3C2)c(F)cc2c(=O)c(C(=O)O)cn(C3CC3)c12 | 0.03 (≈ 0.0764 µM)

system: Staphylococcus aureus; experiment: Antibacterial activity tested against Staphylococcus aureus Methicillin-and Ciprofloxacin resistants; Range is 2-4 ug/mL; format: functional

Row | SMILES | MIC [µg/mL]
38 | Cc1c(N2C[C@@H](C)O[C@@H](C)C2)c(N)cc2c(=O)c(C(=O)O)cn(C3CC3)c12 | 2 (≈ 5.38 µM)

system: Streptococcus pneumoniae; experiment: Antibacterial activity tested against Streptococcus pneumoniae; format: functional

Row | SMILES | MIC [µg/mL]
39 | Cc1c(N2C[C@@H](C)O[C@@H](C)C2)c(N)cc2c(=O)c(C(=O)O)cn(C3CC3)c12 | 2 (≈ 5.38 µM)

system: Staphylococcus epidermidis; experiment: Antibacterial activity tested against Staphylococcus epidermidis CPHL A2; format: functional; how it was run: as §1

Row | SMILES | MIC [µg/mL]
40 | Cc1c(N2C[C@@H](C)O[C@@H](C)C2)c(N)cc2c(=O)c(C(=O)O)cn(C3CC3)c12 | 0.125 (≈ 0.337 µM)
41 | Cc1c(N2CCSCC2)c(N)cc2c(=O)c(C(=O)O)cn(C3CC3)c12 | 0.125 (≈ 0.348 µM)
42 | Cc1c(N2CCc3ccccc3C2)c(F)cc2c(=O)c(C(=O)O)cn(C3CC3)c12 | 0.03 (≈ 0.0764 µM)

system: not listed separately; experiment: Geometric mean of antibacterial activity (Gram -ve bacteria) of the compound; format: functional; how it was run: as §2

Row | SMILES | Geometric mean
43 | Cc1c(N2C[C@@H](C)O[C@@H](C)C2)c(N)cc2c(=O)c(C(=O)O)cn(C3CC3)c12 | 0.336
44 | Cc1c(N2CCSCC2)c(N)cc2c(=O)c(C(=O)O)cn(C3CC3)c12 | 0.362
45 | Cc1c(N2CCc3ccccc3C2)c(F)cc2c(=O)c(C(=O)O)cn(C3CC3)c12 | 0.451

system: Escherichia coli; experiment: Antibacterial activity tested against Escherichia coli ISF 432; format: functional; how it was run: as §1

Row | SMILES | MIC [µg/mL]
46 | Cc1c(N2C[C@@H](C)O[C@@H](C)C2)c(N)cc2c(=O)c(C(=O)O)cn(C3CC3)c12 | 0.008 (≈ 0.0215 µM)
47 | Cc1c(N2CCSCC2)c(N)cc2c(=O)c(C(=O)O)cn(C3CC3)c12 | 0.03 (≈ 0.0835 µM)
48 | Cc1c(N2CCc3ccccc3C2)c(F)cc2c(=O)c(C(=O)O)cn(C3CC3)c12 | 0.03 (≈ 0.0764 µM)

system: Shigella; experiment: Antibacterial activity tested against Shigella enteritidis; format: functional; how it was run: as §1

Row | SMILES | MIC [µg/mL]
49 | Cc1c(N2C[C@@H](C)O[C@@H](C)C2)c(N)cc2c(=O)c(C(=O)O)cn(C3CC3)c12 | 1 (≈ 2.69 µM)
50 | Cc1c(N2CCSCC2)c(N)cc2c(=O)c(C(=O)O)cn(C3CC3)c12 | 0.125 (≈ 0.348 µM)
51 | Cc1c(N2CCc3ccccc3C2)c(F)cc2c(=O)c(C(=O)O)cn(C3CC3)c12 | 0.25 (≈ 0.637 µM)

system: Staphylococcus epidermidis; experiment: Antibacterial activity tested against Staphylococcus epidermidis HCF Berset C; format: functional; how it was run: as §1

Row | SMILES | MIC [µg/mL]
52 | Cc1c(N2C[C@@H](C)O[C@@H](C)C2)c(N)cc2c(=O)c(C(=O)O)cn(C3CC3)c12 | 0.125 (≈ 0.337 µM)
53 | Cc1c(N2CCSCC2)c(N)cc2c(=O)c(C(=O)O)cn(C3CC3)c12 | 0.125 (≈ 0.348 µM)
54 | Cc1c(N2CCc3ccccc3C2)c(F)cc2c(=O)c(C(=O)O)cn(C3CC3)c12 | 0.03 (≈ 0.0764 µM)

system: Enterococcus faecalis; experiment: Antibacterial activity tested against Streptococcus faecalis LEP Br; format: functional; how it was run: as §1

Row | SMILES | MIC [µg/mL]
55 | Cc1c(N2C[C@@H](C)O[C@@H](C)C2)c(N)cc2c(=O)c(C(=O)O)cn(C3CC3)c12 | 1 (≈ 2.69 µM)
56 | Cc1c(N2CCSCC2)c(N)cc2c(=O)c(C(=O)O)cn(C3CC3)c12 | 0.5 (≈ 1.39 µM)
57 | Cc1c(N2CCc3ccccc3C2)c(F)cc2c(=O)c(C(=O)O)cn(C3CC3)c12 | 0.25 (≈ 0.637 µM)

system: Staphylococcus aureus; experiment: Antibacterial activity tested against Staphylococcus aureus Methicillin-and Ciprofloxacin resistants; Range is 2-8 ug/mL; format: functional

Row | SMILES | MIC [µg/mL]
58 | Cc1c(N2CCSCC2)c(N)cc2c(=O)c(C(=O)O)cn(C3CC3)c12 | 2 (≈ 5.56 µM)
